Test results taken from ChEMBL document CHEMBL4359813, “Synthesis and antimycobacterial activity of imidazo[1,2-b][1,2,4,5]tetrazines” (2019).
Calls of active or inactive are those of the source. The rule behind the calls is not given here.

Assays:
[1] = tested on: Mycolicibacterium smegmatis; experiment: Antimycobacterial activity against Mycobacterium smegmatis atR33 assessed as decrease in drug resistance development at 10 ug/disc after 2 to 3 days by paper disc method; format: functional, organism-based
Summary of the method: (§1)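 Mutant M. smegmatis strains were grown in Middlebrook 7H9/OADC/Tween/glycerol to OD600 1.2. Cultures were diluted 1:9:10 (culture:water:M290) and overlaid on M290 agar. Commercial or impregnated paper discs were applied and plates incubated 2–3 days at 37 °C. Inhibition halos were measured to 1 mm, run in triplicate, mean ± SD.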

[2] = tested on: Mycolicibacterium smegmatis; experiment: Antimycobacterial activity against Mycobacterium smegmatis atR9 assessed as decrease in drug resistance development at 10 ug/disc after 2 to 3 days by paper disc method; format: functional, organism-based
Summary of the method: (§2)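 Drug-resistant M. smegmatis mc2 155 mutants, isolated on M290 agar with 3.5-4× MIC of compound and resistance re-confirmed, grown in Middlebrook 7H9 (OADC, 0.1% Tween-80, 0.4% glycerol) to OD600 1.2. Diluted 1:9:10 culture:water:M290 and poured as top layer on M290 agar. Impregnated paper discs applied; 37 °C for 2–3 days. Halos measured to nearest 1 mm; triplicates, mean ± SD versus control strain.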

[3] = tested on: Mycolicibacterium smegmatis; experiment: Antimycobacterial activity against Mycobacterium smegmatis atR10 assessed as decrease in drug resistance development at 10 ug/disc after 2 to 3 days by paper disc method; format: functional, organism-based; summary of the method: as §1
[4] = tested on: Mycolicibacterium smegmatis; experiment: Antimycobacterial activity against Mycobacterium smegmatis atR37 assessed as decrease in drug resistance development at 10 ug/disc after 2 to 3 days by paper disc method; format: functional, organism-based; summary of the method: as §2
[5] = tested on: Mycolicibacterium smegmatis; experiment: Antimycobacterial activity against Mycobacterium smegmatis atR2 assessed as decrease in drug resistance development at 2 ug/disc after 2 to 3 days by paper disc method; format: functional, organism-based; summary of the method: as §1
[6] = tested on: Mycolicibacterium smegmatis; experiment: Antimycobacterial activity against Mycobacterium smegmatis atR40 assessed as decrease in drug resistance development at 2 ug/disc after 2 to 3 days by paper disc method; format: functional, organism-based; summary of the method: as §2
[7] = tested on: Mycolicibacterium smegmatis; experiment: Antimycobacterial activity against Mycobacterium smegmatis atR19 assessed as decrease in drug resistance development at 2 ug/disc after 2 to 3 days by paper disc method; format: functional, organism-based; summary of the method: as §1
[8] = tested on: Mycolicibacterium smegmatis MC2 155; experiment: Inhibition of STPK in Mycobacterium smegmatis MC2 155 expressing aminoglycoside phophotransferase-8 assessed as growth inhibition at 5 nmol/disk after 18 hrs in presence of kanamycin by paper disk method

Which Activity [1] does the source give for `C[C@@H](O)[C@H]1C(=O)N2C(C(=O)O)=C(SCCNC=N)C[C@H]12` here?
Its Activity is “inactive”.

What about the Activity [2] of the same compound?
The Activity was “inactive”.

And the Activity [3]?
The Activity was “inactive”.

And the Activity [4]?
The Activity was “inactive”.

Which results are given for `CC1COc2c(N3CCN(C)CC3)c(F)cc3c(=O)c(C(=O)O)cn1c23` (stereo not drawn)?
Activity [5]: inactive; Activity [6]: inactive; Activity [7]: inactive

How did the inhibition zone (IZ) [8] turn out when `CCC(CCCO)Sc1cnc2nnc(-n3nc(C)cc3C)nn12` (stereo not drawn) was run?
The inhibition zone (IZ) was 9.3 mm.
